Data on three compounds can be found in ChEMBL document CHEMBL1145189, “Synthesis and evaluation of S-acyl-2-thioethyl esters of modified nucleoside 5'-monophosphates as inhibitors of hepatitis C virus RNA replication” (J Med Chem, 2005).

The IC50 is the concentration needed to halve the response being measured. Low values mean higher potency, high ones lower potency. For orientation: EC50 means the midpoint of the concentration-response curve. The CC50 is the concentration giving 50% cytotoxicity. The low end stands for greater toxicity to the cells, the high end for lower toxicity to the cells.

Assay [1] is described as follows: Inhibitory concentration against hepatitis C virus NS5B-mediated RNA synthesis in HBI10A cells. The assay is classed as functional, cell-based. The conditions noted are these: Homo sapiens.
Assay [2] is described as follows: Effective concentration against hepatitis C virus RNA replication in a subgenomic bicistronic replicon in HBI10A cells. The assay is classed as functional, cell-based. The conditions noted are these: Homo sapiens. The method in brief:
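Stable Huh-7-derived HBI10A hepatoma line carrying a subgenomic bicistronic HCV replicon. Compound incubated with cells for 24 h. Relative replicon RNA then quantified by in situ ribonuclease protection assay.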

The nature of assay [3]: Average intracellular Metabolism was measured in human HBI10A cells after 23 hr of incubation. It counts as functional. The method in brief:
(§1)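 Radiolabeled 5-[³H] compound at 2 µM incubated with Huh-7 (passage 27) or HBI10A (passage 15) cells for 3 or 23 h. Cells extracted and analysed by ion pair reverse-phase HPLC. Triphosphate reported as pmol/million cells, with major metabolic byproducts noted. Averages of at least three separate experiments.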

For assay [4], the system named is Huh-7. Nature of the assay: Average intracellular Metabolism was measured in human Huh-7 cells after 3 h of incubation. The assay is classed as functional. The method in brief:
as §1

A short description of assay [5]: Average intracellular Metabolism was measured in human HBI10A cells after 3 h of incubation. It counts as functional. The gist of the method:
as §1

Assay [6] concerns Huh-7. Nature of the assay: Average intracellular Metabolism was measured in human Huh-7 cells after 23 hr of incubation. It counts as functional. The method in brief: as §1
The nature of assay [7]: Cytotoxic concentration of compound in human HBI10A cells infected with hepatitis C virus in MTS assay. The assay is classed as functional. The method in brief:
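MTS cytotoxicity run on samples parallel to the replicon assay, at the same time (24 h compound exposure). Cells plated at 2.0 × 10⁴/well and compound added next day at 2× in medium. Incubation at 37 °C, 5% CO₂. MTS reagent added for 1 h, then absorbance read at 490 nm.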

Assay [8] relates to CHO. Nature of the assay: Effect of compound (550 uM) on growth of CHO cells measured as population doublings from the beginning of the experiment as percent of controls after 20 hr of treatment (harvested at 20h of treatment). The assay is classed as functional, Cricetulus griseus. The method in brief:
(§2)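 Exponentially growing CHO (clone WBL) monolayers treated for 20 h without S-9. DMSO stock diluted 100-fold into medium, giving 1% v/v DMSO as vehicle control. Cultures harvested at 20, 30 or 42 h after dosing. Growth expressed as population doublings from start of experiment as a percentage of controls.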

Assay [9] deals with CHO. Nature of the assay: Effect of compound (550 uM) on growth of CHO cells measured as population doublings from the beginning of the experiment as percent of controls after 20 hr of treatment (harvested at 30h of treatment). It counts as functional, Cricetulus griseus. The gist of the method:
as §2

The test system of assay [10] is CHO. Nature of the assay: Effect of compound (550 uM) on growth of CHO cells measured as population doublings from the beginning of the experiment as percent of controls after 20 hr of treatment (harvested at 42h of treatment). It counts as functional, Cricetulus griseus. The gist of the method:
as §2

For assay [11], the system named is CHO. Nature of the assay: Effect of compound (700 uM) on growth of CHO cells measured as population doublings from the beginning of the experiment as percent of controls after 20 hr of treatment (harvested at 20h of treatment). The assay is classed as functional, Cricetulus griseus. The gist of the method:
as §2

Assay [12] deals with CHO. Description: Effect of compound (700 uM) on growth of CHO cells measured as population doublings from the beginning of the experiment as percent of controls after 20 h of treatment (harvested at 30h of treatment). The assay is classed as functional, Cricetulus griseus. The method in brief:
as §2

For assay [13], the system named is CHO. Description: Effect of compound (700 uM) on growth of CHO cells measured as population doublings from the beginning of the experiment as percent of controls after 20 hr of treatment (harvested at 42h of treatment). It counts as functional, Cricetulus griseus. The method in brief:
as §2

Assay [14] relates to CHO. Nature of the assay: Effect of compound (800 uM) on growth of CHO cells measured as population doublings from the beginning of the experiment as percent of controls after 20 hr of treatment (harvested at 20h of treatment). It counts as functional, Cricetulus griseus. The method in brief: as §2
Assay [15] concerns CHO. Description: Effect of compound (800 uM) on growth of CHO cells measured as population doublings from the beginning of the experiment as percent of controls after 20 hr of treatment (harvested at 30h of treatment). It counts as functional, Cricetulus griseus. The gist of the method:
as §2

Assay [16] relates to CHO. Nature of the assay: Effect of compound (800 uM) on growth of CHO cells measured as population doublings from the beginning of the experiment as percent of controls after 20 hr of treatment (harvested at 42h of treatment). It counts as functional, Cricetulus griseus. The method in brief: as §2
Assay [17] deals with CHO. Description: Effect of compound (600 uM) on growth of CHO cells measured as population doublings from the beginning of the experiment as percent of controls after 20 hr of treatment (harvested at 20h of treatment). The assay is classed as functional, Cricetulus griseus. The gist of the method: as §2
Assay [18] has as its system CHO. Description: Effect of compound (600 uM) on growth of CHO cells measured as population doublings from the beginning of the experiment as percent of controls after 20 hr of treatment (harvested at 30h of treatment). The assay is classed as functional, Cricetulus griseus. The method in brief: as §2
For assay [19], the system named is CHO. Description: Effect of compound (600 uM) on growth of CHO cells measured as population doublings from the beginning of the experiment as percent of controls after 20 hr of treatment (harvested at 42h of treatment). It counts as functional, Cricetulus griseus. The method in brief: as §2
The subject of assay [20] is CHO. Nature of the assay: Effect of compound (650 uM) on growth of CHO cells measured as population doublings from the beginning of the experiment as percent of controls after 20 hr of treatment (harvested at 20h of treatment). It counts as functional, Cricetulus griseus. The method in brief:
as §2

Assay [21] relates to CHO. Nature of the assay: Effect of compound (650 uM) on growth of CHO cells measured as population doublings from the beginning of the experiment as percent of controls after 20 hr of treatment (harvested at 30h of treatment). The assay is classed as functional, Cricetulus griseus. The gist of the method:
as §2

For assay [22], the system named is CHO. Nature of the assay: Effect of compound (650 uM) on growth of CHO cells measured as population doublings from the beginning of the experiment as percent of controls after 20 hr of treatment (harvested at 42h of treatment). The assay is classed as functional, Cricetulus griseus. The method in brief: as §2
For assay [23], the system named is CHO. Description: Percent of CHO cells with chromosomal aberrations were determined at 550 uM compound after 20 hr of treatment (harvested at 20h of treatment). It counts as functional, Cricetulus griseus. The method in brief:
(§3)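 CHO (clone WBL) monolayers treated for 20 h without S-9, with DMSO stock diluted 100-fold into medium. Harvest at 20, 30 or 42 h after dosing; colcemid added 1–2 h before harvest for metaphase arrest. Cells fixed, and 200 cells scored per point for % aberrant cells. Points not scored where toxicity prevented it. Comparison against concurrent controls.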

The subject of assay [24] is CHO. Description: Percent of CHO cells with chromosomal aberrations were determined at 550 uM compound after 20 hr of treatment (harvested at 30h of treatment). It counts as functional, Cricetulus griseus. The gist of the method:
as §3

Assay [25] relates to CHO. Description: Percent of CHO cells with chromosomal aberrations were determined at 600 uM compound after 20 hr of treatment (harvested at 20h of treatment). It counts as functional, Cricetulus griseus. The gist of the method:
as §3

For assay [26], the system named is CHO. Description: Percent of CHO cells with chromosomal aberrations were determined at 600 uM compound after 20 hr of treatment (harvested at 30h of treatment). It counts as functional, Cricetulus griseus. The gist of the method: as §3
Assay [27] concerns CHO. Nature of the assay: Percent of CHO cells with chromosomal aberrations were determined at 600 uM compound after 20 hr of treatment (harvested at 42h of treatment). It counts as functional, Cricetulus griseus. The method in brief: as §3
The subject of assay [28] is CHO. Description: Percent of CHO cells with chromosomal aberrations were determined at 650 uM compound after 20 hr of treatment (harvested at 30h of treatment). It counts as functional, Cricetulus griseus. The method in brief: as §3
The subject of assay [29] is CHO. Description: Percent of CHO cells with chromosomal aberrations were determined at 700 uM compound after 20 hr of treatment (harvested at 42h of treatment). It counts as functional, Cricetulus griseus. The gist of the method:
as §3

The subject of assay [30] is CHO. Description: Percent of CHO cells with chromosomal aberrations were determined at 650 uM compound after 20 hr of treatment (harvested at 20h of treatment); Not scored because of toxicity. It counts as functional, cell-based. Particulars: Cricetulus griseus. The method in brief:
as §3

Assay [31] concerns CHO. Description: Percent of CHO cells with chromosomal aberrations were determined at 700 uM compound after 20 hr of treatment (harvested at 20h of treatment); Not scored because of toxicity. The assay is classed as functional, cell-based. Particulars: Cricetulus griseus. The gist of the method: as §3
Assay [32] relates to CHO. Nature of the assay: Percent of CHO cells with chromosomal aberrations were determined at 700 uM compound after 20 h of treatment (harvested at 30h of treatment); Not scored because of toxicity. The conditions noted are these: Cricetulus griseus. The assay is classed as functional, cell-based. The gist of the method: as §3
The test system of assay [33] is CHO. Nature of the assay: Percent of CHO cells with chromosomal aberrations were determined at 800 uM compound after 20 hr of treatment (harvested at 20h of treatment); Not scored because of toxicity. Particulars: Cricetulus griseus. The assay is classed as functional, cell-based. The gist of the method: as §3
For assay [34], the system named is CHO. Nature of the assay: Percent of CHO cells with chromosomal aberrations were determined at 800 uM compound after 20 hr of treatment (harvested at 30h of treatment); Not scored because of toxicity. It counts as functional, cell-based. The conditions noted are these: Cricetulus griseus. The method in brief: as §3
Assay [35] concerns CHO. Nature of the assay: Percent of CHO cells with chromosomal aberrations were determined at 800 uM compound after 20 hr of treatment (harvested at 42h of treatment); Not scored because of toxicity. The assay is classed as functional, cell-based. Particulars: Cricetulus griseus. The gist of the method: as §3

Several values for one entry are separate records, joined by “and”; a condition that tells them apart may be missing. Identical values can stand only once.

In the case of `CO[C@@H]1[C@H](O)[C@@H](CO)O[C@H]1n1ccc(N)nc1=O`, in assay [1], the IC50 came out at 3800 nM. The midpoint of the response in [2], the EC50, lay at 21 µM. Also, the Activity was 0.18 pmol/million cells in assay [3], 0.17 pmol/million cells in assay [4], 0.05 pmol/million cells in assay [5] and 0.61 pmol/million cells in [6]. Besides, in assay [7], the CC50 was more than 100 µM.
`CO[C@@H]1[C@H](O)[C@@H](COP(=O)(OCCSC(=O)C(C)(C)C)OCCSC(=O)C(C)(C)C)O[C@H]1n1ccc(N)nc1=O`: a half-maximal response in [2] (EC50) required 3 µM. In addition, the Activity in [3] is listed as 5.8 pmol/million cells; in assay [4], 7.02 pmol/million cells; in assay [5] it was 15.9 pmol/million cells; in assay [6] it was 1.88 pmol/million cells. The Growth in [8] is given as 59%; in [9], 82%; in [10] it was 95%; in [11], 21%; in assay [12], 6%; in assay [13], 47%. Also, the Growth is 6% in [14]; 0% in assay [15]; 0% in assay [16]; 51% in [17]; 57% in [18]; 88% in assay [19]. Besides, the values for the Growth in [20], in assay [21] and in assay [22] were 27%, 46% and 90%, respectively. Further, in [7], the CC50 is more than 100 µM. Further, the Aberrant cells was 0% in assay [23]; 3.5% in assay [24]; 2% in [25]; 1.5% in assay [26]; 1.5% in assay [27]; 4.5% and 3% in assay [28]. Further, the Aberrant cells is 3.5% in [29]; “Not scored” in assay [30]; “Not scored” in [31]; “Not scored” in assay [32]; “Not scored” in [33]; “Not scored” in assay [34]. In addition, in assay [35], the Aberrant cells result was “Not scored”.
In [1], `CO[C@@H]1[C@H](O)[C@@H](CO)O[C@H]1n1ccc2c(O)nc(N)nc21` came in with a half-inhibitory concentration (IC50) of 350 nM. Besides, in [2], the EC50 was more than 50 µM.
